Fewer inactive variants are shown than the library holds.
B1: tRNA (parent)
chain: GUUCCGUUGGCGUAAUGGUAACGCGUCUCCCUCCUAAGGAGAAGACUGCGGGUUCGAGUCCCGUACGGAACG

Variants of: B1
Assay: yeast fitness relative to wild type (ratio to wild type); higher = fitter; tRNA-Arg(CCU), competitive growth, 37 C, YPD
In short: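 Changes in genotype frequencies gave Darwinian fitness relative to wild type. Frequencies were read by 100-nucleotide paired-end sequencing of gene amplicons before and after pooled Saccharomyces cerevisiae strains, carrying tRNA-Arg(CCU) gene variants at the native locus, were competed in YPD at 37°C for 24 hours in six replicates. A genotype was kept only with ≥ 100 starting reads, and estimates < 0.5 were set to 0.5.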

Row | Variant | yeast fitness
1 | GUUCCGAUGGCGUAAUGGUAACGCGUCUCCCUCCUGAGGUGAAGAGUGCGGGUUCGAGUCCCGUACGGAACG | ≤ 0.5
2 | GUUCCGUUGGCGUAAUGGUAAUGCGUCUCCCUCCUAAGGAGAAGAGUGAGGGUCCAAGUACCGUACGGACCG | ≤ 0.5
3 | GUUCCGUUGGCGUAAUGGUAACGCGUCUCCCUCCUAAGGAGAAGACAGCGGGUUCGAGUCCCGUACGGUACG | 0.984
4 | GUUCCGUUGGCAUAAUGGUAACGCGUAUCCCUCCUAAGGAGAAGACUGCGGGUUCGAGUCCCGUACGGAACG | 0.844
5 | GUUCCGUUGGCGUAAUGGUAACGCGUAUCCCUCCUAAGGGGAAGAGUGCGGGUUCGAGUCCGGUACGGAACG | 0.687
6 | GUUCCGUUGGCGUAAUGGUAACGCGUCACCCCCCUAAGGAGAAGACUGCGGGUUCGAGUCCCGUACGGAACG | 0.833
7 | GUUCCGUUGGCGUAAUGGUAACGCGUCUCCCUCCUAAGGAGAAGACUCCGGGUUCGAGACCCGUACGGAACG | 0.785
8 | GUUCCGCUGGCGUAAUGGUAACGCGUCUGCCUCCUAAGGUGAAGACUGCGGGUUCGAGUCCCGUACGGAACG | 0.665
9 | GUUCCGUUGGCGUAAUGGUAACGCGUCUCCCUCCUGAGGAGCAGACUGCGGGUUCGAGUCCCGUACGGUACG | 0.744
10 | GUUUCGUUGGCGUAAUGGUAACGUGUCUCCCUCCUCAGGAGAAGACUGCGGGUUCGAGUCCCCUAGGGAACG | ≤ 0.5
11 | GUUGCGUUGGCGUAAUGGUUACGCGUCUCCCUCCUAAGGAGAAGACUGCGGGUUCGUGUCCCGUAUGGAACG | ≤ 0.5
12 | GUUCCGUUGGCGUAGUGGUAACACAUCUCCCUCCUAAAGAGAAGACUGCGGGUUCGAGUCCCGUACGGAACG | 0.746
13 | GUUCCGUUGGCGAAGUGGUAACGCGUCUACCUCCUAAGGAGAAGACUGCGGGUUCGAGUCGCGUACGGAACG | ≤ 0.5
14 | GUUCCGUUGGCGAAAUGCUAACGCGUUUCCCUCCUAAGGAGAAGACUGCGGGUUCGAGUCCCGUGCGGAACG | ≤ 0.5
15 | GUUCCGUUGGCGUAAAGGUAACGCGUCCCCCUCCUAACAAGAAGACUGCGGGUUCGAGUCCCGUACGGAACG | ≤ 0.5
16 | GUUCCGUUGGCGUAAUGCUAACGCGUUUCCCUCCUAAGGAGAAGACUGCGGGUUCGAGUCCCGUACGGAACG | 0.71
17 | GUUCCGUUGGCGUAAUGAUAACGCGUCUCCGUCCUAAGGGGAAGACUGCGGCUUCGAGUCCCGUACGGAACG | ≤ 0.5
18 | GUUCCGUUGGCGAAAUGGUAACGCGUCUCCCUACUUAGGAGAAGACUGCGGGUUCGAGUCCCGUACGCAACG | ≤ 0.5
19 | GUUCCGUCGGCGUAAUGGUAACGCGUCUCCCUCCUAAGGAGAACAAUGCGGGUUCGAGUCCCGUACGGAACG | 0.769

Row | Variant | yeast fitness
20 | GUUCCGUUGGCGUACUGGUGACGCGUCUCCCUCCUAAGGAGAAGACUGCGGGUUCGAGUCCUGGACGGAACG | ≤ 0.5
21 | GUUCCGUUGGCGUAAUGGUAACGGGUCUCCCUCCUAAGGCGAAGACUGAGGGUUCGAGUCCCGUACGGUACG | 0.589
22 | GUUCUGUUGGCGUAAUGGUAACGCGUCUCCCUCAUGAGGAGAAGACUGCGGGUUCGAGUCCCGUACGGAACG | ≤ 0.5
23 | GUUCCGUUGGCGUAAUGGUAGCGCGUCUUCCUCUUAAGGAGAAGACUGCGGGUUAGAGUGCCGUACGGAACG | ≤ 0.5
24 | GUUCCGUUGGCGUAAUGGUAACGCGUCACCCUCCUAAAGAGAAGACUGCGGGUUCGAGUCCCGUACGGAACG | 0.772
25 | GUUCCGUUGGCGUAAUGGUUUCGCGUCUCCCUCCUAAGGAGAAGACUGCGGGUUCGAGUCCCGUACGGUACG | 0.675
26 | GUUCCGUCGGCGUAAUGGUAACGCGUUUCCAUCCUAAGGAGAAGACUGCGGGUUCGAGUCCCGUACGAAACG | ≤ 0.5
27 | GUUCCGAUGGCGUAAUGGUAACACGUCUCCCUCCUAAGGAGAAGACUGCGGGUUCGAGUCCUGUACGGAACG | ≤ 0.5
28 | GUUCCGUUGGCGUAAUGGUAACGCGUCUCCCUCCUAGGGAGAAGACUGCGGAUUCGAGUCCCGUACGGAACG | 0.583
29 | GUUCCGUUGGCGUAAUGGUAACGCGUCUCCCUCCUAAGGAGAAGACCGCGGGUUCGACUCCCGUCCGGAACG | 0.614
30 | GUUACGUUGGCGUAAUGGUAACGCGUCUCCCUCCUAAGGAGAAGACUGCGGGUUCGAGUCCCGUAUGGCACG | 0.585
31 | GUUCCGUUGGCGUAAUGGUCGCGCGUCUCCCUCCUAAGGAGAAGUCUGCGGGUUCGAGUCCCGUACGGAACG | 0.91
32 | GUUCCGUUGGCGAAAUGGUAAAGCGUCUCCCUCCUAAGGAGAAGACUGCGGGUUCGAGUCCCGUGCGGAACG | 1.06
33 | GUUCCCUUGGCGUAAUGGUAGCGCGUCUCCCUCCUAAGGAGAAGACUACGGGUUCGAGUCCCGUACGGAACG | 0.977
34 | GUUCCGUUGGCGUAAUGGUAACGCGUCUCCCCCCUAAGGAGAAAACUGCGGGUUCGAGUCGCGUACGGAACG | ≤ 0.5
35 | GUUGCGUUGGCGUAAUAGUAACGCGUCUCUCUCCUAAGGAGAAGACUGCGGGUUCGAGUCCCGUACGGAACG | ≤ 0.5
36 | GUUCCGUUGGCGUAAUGGUAACGCGCUUCCCUCCUGAGGAGAAGACUGCGGGUUCGAGUCCCGUACGGAACG | 0.72
37 | GUCCCGUUGGCGUAAUGGUAACGCGUCUGCCUCCUAAGGAGAAGACUGCGGGUUCGAGUCCCGUACGGAACG | 0.679
38 | GUUCCGUUGGCGUAUUGGUAACGCGUCUCCCUCCUAAGGAGAAGACUGCGGGUUCGAGUACCGUACGGAACG | 0.512
